{
  "source": "ChEMBL document CHEMBL2331484",
  "about": "“Synthesis and biological evaluation of scopoletin derivatives” (Bioorg Med Chem, 2013)",
  "note": "Active and inactive are the calls of the source. The rule behind the calls is not given here.",
  "data": [
    {"system": "PANC-1", "test": "Inhibition of MMP-2 protein expression in human PANC1 cells at 10 to 50 umol/L after 24 hrs by SDS-PAGE analysis", "format": "functional, cell-based", "settings": "not given", "outline": "(§1)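 Gelatin zymography of culture medium from equal numbers of PANC-1 cells exposed to compound for 24 h. Samples run non-reduced and unboiled on 10% polyacrylamide with 1 mg/mL gelatin. Gel washed in 2.5% Triton X-100 buffer, digested 14 h at 37 °C in Tris–HCl/CaCl2/ZnCl2 buffer pH 7.6, then Coomassie-stained. Clear bands imaged.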", "values": [
      {"smiles": "COc1cc2ccc(=O)oc2cc1O", "note": "[SCOPOLETIN]", "inhibition": "Active"}
    ]},
    {"system": "PANC-1", "test": "Inhibition of MMP-9 protein expression in human PANC1 cells at 10 to 50 umol/L after 24 hrs by SDS-PAGE analysis", "format": "functional, cell-based", "settings": "not given", "outline": "as §1", "values": [
      {"smiles": "COc1cc2ccc(=O)oc2cc1O", "note": "[SCOPOLETIN]", "inhibition": "Active"}
    ]},
    {"system": "HUVEC", "test": "Antiangiogenic activity against HUVEC assessed as inhibition of VEGF-induced branching and network formation at 25 umol/L after 5 hrs by microscopy", "format": "functional, cell-based", "settings": "Homo sapiens", "outline": "(§2)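 Matrigel-coated wells gelled 37 °C 30 min. DMSO or compound (final 25 µmol/L) added for 30 min before plating. After 5 h, enclosed complete tubes counted in five random fields by microscopy. Triplicate experiments, means ± SEM.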", "values": [
      {"smiles": "COc1cc2ccc(=O)oc2cc1O", "note": "[SCOPOLETIN]", "inhibition": "inactive"}
    ]},
    {"system": "HUVEC", "test": "Antiangiogenic activity against HUVEC assessed as inhibition of VEGF-induced tube formation at 25 umol/L after 5 hrs by microscopy", "format": "functional, cell-based", "settings": "Homo sapiens", "outline": "as §2", "values": [
      {"smiles": "COc1cc2ccc(=O)oc2cc1O", "note": "[SCOPOLETIN]", "inhibition": "inactive"}
    ]},
    {"system": "HUVEC", "test": "Antiangiogenic activity against HUVEC assessed as inhibition of VEGF-induced cell migration at 25 umol/L after 20 hrs by Boyden chamber assay", "format": "functional, cell-based", "settings": "Homo sapiens", "outline": "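Boyden chamber, 8.0 µm membrane. HUVECs at 80% confluence serum-starved 12 h in basal medium and suspended at 1 × 10⁶ cells/mL. Pre-treated 30 min at room temperature with DMSO or compound (final 25 µmol/L). After 20 h cells fixed, stained, and counted in five random fields. Triplicate experiments.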", "values": [
      {"smiles": "COc1cc2ccc(=O)oc2cc1O", "note": "[SCOPOLETIN]", "inhibition": "inactive"}
    ]},
    {"system": "HuT78", "test": "Cytotoxicity against human HUT78 cells after 24 hrs by MTT assay", "format": "functional, cell-based", "settings": "HuT78, 24 h", "units": {"IC50": "µM"}, "values": [
      {"smiles": "COc1cc2ccc(=O)oc2cc1O", "note": "[SCOPOLETIN]", "IC50": "> 100"}
    ]},
    {"system": "K562", "test": "Cytotoxicity against human K562 cells after 24 hrs by MTT assay", "format": "functional, cell-based", "settings": "K562, 24 h", "units": {"IC50": "µM"}, "values": [
      {"smiles": "COc1cc2ccc(=O)oc2cc1O", "note": "[SCOPOLETIN]", "IC50": "> 100"}
    ]},
    {"system": "HL-60", "test": "Cytotoxicity against human HL60 cells after 24 hrs by MTT assay", "format": "functional, cell-based", "settings": "HL-60, 24 h", "units": {"IC50": "µM"}, "values": [
      {"smiles": "COc1cc2ccc(=O)oc2cc1O", "note": "[SCOPOLETIN]", "IC50": "> 100"}
    ]},
    {"system": "not listed separately", "test": "Cytotoxicity against human SHG44 cells after 24 hrs by MTT assay", "format": "functional, cell-based", "settings": "SHG-44, 24 h", "units": {"IC50": "µM"}, "values": [
      {"smiles": "COc1cc2ccc(=O)oc2cc1O", "note": "[SCOPOLETIN]", "IC50": "> 100"}
    ]},
    {"system": "A-431", "test": "Cytotoxicity against human A431 cells after 24 hrs by MTT assay", "format": "functional, cell-based", "settings": "A-431, 24 h", "units": {"IC50": "µM"}, "values": [
      {"smiles": "COc1cc2ccc(=O)oc2cc1O", "note": "[SCOPOLETIN]", "IC50": "> 100"}
    ]},
    {"system": "A549", "test": "Cytotoxicity against human A549 cells after 24 hrs by MTT assay", "format": "functional, cell-based", "settings": "A549, 24 h", "units": {"IC50": "µM"}, "values": [
      {"smiles": "COc1cc2ccc(=O)oc2cc1O", "note": "[SCOPOLETIN]", "IC50": "> 100"}
    ]},
    {"system": "MKN-45", "test": "Cytotoxicity against human MKN45 cells after 24 hrs by MTT assay", "format": "functional, cell-based", "settings": "MKN-45, 24 h", "units": {"IC50": "µM"}, "values": [
      {"smiles": "COc1cc2ccc(=O)oc2cc1O", "note": "[SCOPOLETIN]", "IC50": "> 100"}
    ]},
    {"system": "HCT-116", "test": "Cytotoxicity against human HCT116 cells after 24 hrs by MTT assay", "format": "functional, cell-based", "settings": "HCT-116, 24 h", "units": {"IC50": "µM"}, "values": [
      {"smiles": "COc1cc2ccc(=O)oc2cc1O", "note": "[SCOPOLETIN]", "IC50": "> 100"}
    ]},
    {"system": "HepG2", "test": "Cytotoxicity against human HepG2 cells after 24 hrs by MTT assay", "format": "functional, cell-based", "settings": "HepG2, 24 h", "units": {"IC50": "µM"}, "values": [
      {"smiles": "COc1cc2ccc(=O)oc2cc1O", "note": "[SCOPOLETIN]", "IC50": "> 100"}
    ]},
    {"system": "MDA-MB-231", "test": "Cytotoxicity against human MDA-MB-231 cells after 24 hrs by MTT assay", "format": "functional, cell-based", "settings": "MDA-MB-231, 24 h", "units": {"IC50": "µM"}, "values": [
      {"smiles": "COc1cc2ccc(=O)oc2cc1O", "note": "[SCOPOLETIN]", "IC50": "> 100"}
    ]},
    {"system": "MDA-MB-435", "test": "Cytotoxicity against human MDA-MB-435 cells after 24 hrs by MTT assay", "format": "functional, cell-based", "settings": "MDA-MB-435, 24 h", "units": {"IC50": "µM"}, "values": [
      {"smiles": "COc1cc2ccc(=O)oc2cc1O", "note": "[SCOPOLETIN]", "IC50": "> 100"}
    ]},
    {"system": "BXPC-3", "test": "Cytotoxicity against human BxPC3 cells after 24 hrs by MTT assay", "format": "functional, cell-based", "settings": "BXPC-3, 24 h", "units": {"IC50": "µM"}, "values": [
      {"smiles": "COc1cc2ccc(=O)oc2cc1O", "note": "[SCOPOLETIN]", "IC50": "> 100"}
    ]},
    {"system": "PANC-1", "test": "Cytotoxicity against human PANC1 cells after 24 hrs by MTT assay", "format": "functional, cell-based", "settings": "PANC-1, 24 h", "units": {"IC50": "µM"}, "values": [
      {"smiles": "COc1cc2ccc(=O)oc2cc1O", "note": "[SCOPOLETIN]", "IC50": "> 100"}
    ]},
    {"system": "PBMC", "test": "Cytotoxicity against human PBMC after 24 hrs by MTT assay", "format": "cell-based", "settings": "not given", "units": {"IC50": "µM"}, "values": [
      {"smiles": "COc1cc2ccc(=O)oc2cc1O", "note": "[SCOPOLETIN]", "IC50": "> 100"}
    ]},
    {"system": "HUVEC", "test": "Antiproliferative activity against HUVEC assessed as growth inhibition rate after 24 hrs by MTT assay", "format": "functional, cell-based", "settings": "Homo sapiens", "outline": "(§3)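 HUVECs (passages 3–5, primary cord isolates) seeded at 1 × 10⁴ cells/well. Medium replaced with M199 containing 1% FBS plus compound. Viability read by MTT after 24 h. Percent inhibition was calculated from A570 minus A630 of treated versus control wells, and IC50 determined. Triplicate experiments, means ± SEM.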", "units": {"IC50": "µM"}, "values": [
      {"smiles": "COc1ccc(C(=O)COc2cc3oc(=O)ccc3cc2OC)cc1", "IC50": 37.5},
      {"smiles": "COc1cc2ccc(=O)oc2cc1OCC(=O)c1ccccc1", "IC50": 62.4}
    ]},
    {"system": "HUVEC", "test": "Antiproliferative activity against HUVEC assessed as growth inhibition rate at 100 uM after 24 hrs by MTT assay", "format": "functional", "settings": "Homo sapiens, read-out: GI", "outline": "as §3", "units": {"inhibition of growth at 100 µM": "%"}, "values": [
      {"smiles": "COc1ccc(C(=O)COc2cc3oc(=O)ccc3cc2OC)cc1", "inhibition of growth at 100 µM": 85.6},
      {"smiles": "COc1cc2ccc(=O)oc2cc1OCC(=O)c1ccccc1", "inhibition of growth at 100 µM": 83.6},
      {"smiles": "COc1cc2ccc(=O)oc2cc1O", "note": "[SCOPOLETIN]", "inhibition of growth at 100 µM": 2.1}
    ]},
    {"system": "HUVEC", "test": "Antiproliferative activity against HUVEC assessed as growth inhibition rate at 10 uM after 24 hrs by MTT assay", "format": "functional", "settings": "Homo sapiens, read-out: GI", "outline": "as §3", "units": {"inhibition of growth at 10 µM": "%"}, "values": [
      {"smiles": "COc1ccc(C(=O)COc2cc3oc(=O)ccc3cc2OC)cc1", "inhibition of growth at 10 µM": 7.6},
      {"smiles": "COc1cc2ccc(=O)oc2cc1OCC(=O)c1ccccc1", "inhibition of growth at 10 µM": 3.4},
      {"smiles": "COc1cc2ccc(=O)oc2cc1O", "note": "[SCOPOLETIN]", "inhibition of growth at 10 µM": 0}
    ]},
    {"system": "HUVEC", "test": "Antiangiogenic activity against HUVEC assessed as inhibition of VEGF-induced migration at 25 umol/L after 20 hrs by microscopy", "settings": "Homo sapiens", "values": [
      {"smiles": "COc1cc2ccc(=O)oc2cc1O", "note": "[SCOPOLETIN]", "inhibition": "inactive"}
    ]}
  ]
}
